From publication PMC3557458 (Journal of molecular biology, 2012)
“Also recorded” adds a separate entry of the source. Values belong to the molecule of their own block, whether it stands above or below them.

Columns and labels:
Bim and Bad BH3 peptides = type: binding, human; conditions: FP competition, Bim-22 and Bad-22, Ki relative to Bcl-xL
Procedure, shortened: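 His6-tagged Bcl-xL variants (E. coli RP3098, Ni-NTA under native conditions) at 50 nM with 15 nM fluorescein-labelled peptide, which varied by variant, competed against serially diluted unlabelled peptide. Equilibrated ≥3 hr at ~25 °C; anisotropy read in duplicate. Ki values were fitted using direct-binding Kd values, then normalized to averaged parent-protein Ki.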

RX1, recombinant (human) = RX1, recombinant (human) (UniProt Q07817); assay: fluorescence polarisation
[1] = target: recombinant native Bcl-xL (human) (UniProt Q07817); assay: fluorescence polarisation
[2] = target: recombinant native Bcl-xL (human, UniProt Q07817-1 1-209); assay: fluorescence polarisation
recombinant native Bcl-xL, sequence (Q07817 1-209): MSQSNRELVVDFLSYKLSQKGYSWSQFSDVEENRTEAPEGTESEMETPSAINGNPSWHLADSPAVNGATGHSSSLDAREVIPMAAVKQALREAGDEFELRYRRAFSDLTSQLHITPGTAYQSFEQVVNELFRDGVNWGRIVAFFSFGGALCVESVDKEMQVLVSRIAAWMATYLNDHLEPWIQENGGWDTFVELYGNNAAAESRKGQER

RX1 = RX1 (Homo sapiens, UniProt Q07817, A142G/F105L/F146A/L130I/Q111G/Q125V/S122I/V126A/Y101H); type: binding; conditions: from Ki values of RX1 and Bcl-xL for Bim-22 and Bad-22
[3] = tested on: fluoresceinated Bim vs. Bad BH3; assay: Fluorescence polarization direct binding of fluoresceinated Bim vs. Bad BH3; parameters: species or system human; conditions: labeled peptide 5 nM, at least 1 hr, ~25 °C

Molecule: Bim-22, Bim BH3 peptide of 22 residues
Ki (RX1, recombinant (human)): > 50000 nM
Ki [1]: 3 nM

Molecule: F105L: Bcl-xL point mutant F105L
Bad vs. Bim binding preference of point mutation in the context of Bcl-xL (Bim and Bad BH3 peptides): favored Bim binding over Bad

Molecule: S122I: Bcl-xL point mutant, Ser 122 to Ile
Bad vs. Bim binding preference of point mutation in the context of Bcl-xL (Bim and Bad BH3 peptides): preferred binding Bad over Bim; also recorded: confirmed to be specific

Molecule: V126A: Bcl-xL point mutant V126A
Bad vs. Bim binding preference of point mutation in the context of Bcl-xL (Bim and Bad BH3 peptides): preferred binding Bad over Bim

B3: Bad-28, recombinant Bad BH3 28-mer peptide (peptide, UniProt Q92934 104-131, looked up)
peptide: LWAAQRYGRELRRMSDEFVDSFKKGLPR
Ki [2]: < 0.1 nM

Results, then the molecule that gave them:

Bad vs. Bim binding preference of point mutation in the context of Bcl-xL (Bim and Bad BH3 peptides): confirmed to be specific
Molecule: A104M: Bcl-xL point mutant A104M (not in RX1)

Bad vs. Bim binding preference of point mutation in the context of Bcl-xL (Bim and Bad BH3 peptides): preferred binding Bad over Bim
Molecule: A142G: Bcl-xL point mutant A142G

Ki (RX1, recombinant (human)): 33 nM
Ki [1]: 2 nM
Molecule: Bad-22, Bad BH3 peptide of 22 residues

Bad vs. Bim binding preference of point mutation in the context of Bcl-xL (Bim and Bad BH3 peptides): did not confer specificity
Molecule: F146A: Bcl-xL point mutant F146A

Bad vs. Bim binding preference of point mutation in the context of Bcl-xL (Bim and Bad BH3 peptides): shown not to be
Molecule: L130I: Bcl-xL point mutant L130I

Ki [2]: < 0.1 nM
B1: PUMA BH3 peptide (peptide)
chain: EQWAREIGAQLRRMADDLNAQYERRRQE

specificity increase for Bad BH3 over Bim BH3 relative to native Bcl-xL (RX1): ≥ 1,000 fold
preference for binding Bad over Bim, direct binding [3]: strong preference
B2: RX1: Re-designed Bcl-xL variant: Y101H, F105L, Q111G, S122I, Q125V, V126A, L130I, A142G, F146A (protein)
chain: MSQSNRELVVDFLSYKLSQKGYSWSQFSDVEENRTEAPEGTESEMETPSAINGNPSWHLADSPAVNGATGHSSSLDAREVIPMAAVKQALREAGDEFELRHRRALSDLTSGLHITPGTAYQIFEVAVNEIFRDGVNWGRIVGFFSAGGALCVESVDKEMQVLVSRIAAWMATYLNDHLEPWIQENGGWDTFVELYGNNAAAESRKGQER
modifications: left off: His6, end not stated, state not stated
